From PubChem BioAssay
CHRM4 agonist – CHRM4 agonism in calcium assay | P08173 | CHO-K1 hM4/Gqi5, Fluo-8 calcium fluorescence; vehicle 0%, full acetylcholine response 100% | activation, % at 3 µM | hit rate 0.14% among 360,000;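 active = activation above the run mean over all test wells plus 3 SD, cut at about 32% in these data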;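 note: peak over basal fluorescence ratio per well then scaled between controls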
CHRM5 antagonist – CHRM5 antagonism in calcium assay; inhibition, % at 3 µM; AID 624040; hit rate 0.59% among 360,000; P08912; CHO-hM5 cells, Fluo-8 calcium fluorescence, ACh EC80;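 active = inhibition above a per-plate cutoff, the mean of that plate's test compounds plus 3 SD, cut at about 27% in these data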
Target sequence (P08912 whole entry, looked up): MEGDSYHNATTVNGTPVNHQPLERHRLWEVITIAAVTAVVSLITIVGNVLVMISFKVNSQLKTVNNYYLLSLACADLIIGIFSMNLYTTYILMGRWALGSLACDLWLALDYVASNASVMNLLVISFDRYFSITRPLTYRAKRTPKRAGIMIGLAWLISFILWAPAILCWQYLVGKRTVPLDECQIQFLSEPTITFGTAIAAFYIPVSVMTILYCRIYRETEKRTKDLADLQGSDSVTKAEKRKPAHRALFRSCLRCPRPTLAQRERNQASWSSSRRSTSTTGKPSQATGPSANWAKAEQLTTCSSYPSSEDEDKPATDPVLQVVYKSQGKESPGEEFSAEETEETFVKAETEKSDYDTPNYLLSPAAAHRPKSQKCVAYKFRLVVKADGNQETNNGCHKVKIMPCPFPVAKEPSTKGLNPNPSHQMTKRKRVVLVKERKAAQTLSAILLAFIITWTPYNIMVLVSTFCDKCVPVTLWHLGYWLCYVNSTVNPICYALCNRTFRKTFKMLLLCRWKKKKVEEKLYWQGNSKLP
CHRM4 antagonist – CHRM4 antagonism in calcium assay | P08173 | CHO-hM4 cells, ACh EC80, Fluo-8 calcium fluorescence | inhibition, % at 3 µM | hit rate 0.73% among 360,000;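 active = inhibition above its plate's cutoff, the mean inhibition of sample wells plus 3 SD, cut at about 27% in these data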
M4 PAM – CHRM4 positive allosteric modulation; hit rate 0.4% among 360,000; P08173; CHO-K1 hM4/Gqi5, Fluo-8 calcium fluorescence, ACh EC20; 0% = ACh EC20, 100% = maximal ACh; activation, % at 3 µM;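 active = activation above its plate's cutoff, the mean activation of sample wells plus 3 SD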
M5 ag – CHRM5 agonism in calcium assay; P08912; activation, % at 3 µM; CHO-K1 hM5 cells, Fluo-8 calcium fluorescence; 0% DMSO wells, 100% maximal acetylcholine response; hit rate 0.19% among 360,000;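 active = activation above the run's mean over test compounds plus 3 SD, cut at about 23% in these data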;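 note: signal is peak over basal fluorescence ratio across the kinetic read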
CHRM5 PAM – positive allosteric modulators of human muscarinic M5 receptor; P08912; CHO-K1 hM5, Fluo-8 calcium, ACh EC20 PAM; 0% = ACh EC20, 100% = ACh EC100; activation, % at 3 µM; hit rate 0.3% among 360,000; AID 624038;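 active = activation above the run cutoff, the mean activation of all test compounds plus 3 SD, cut at about 18% in these data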
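Replicates: One well per compound, no replicates | System: Human M5 receptor in CHO-K1 cells | Benchmarks: Low control EC20 acetylcholine (0%), high control EC100 acetylcholine (100%) | Probe or stimulus: Acetylcholine, EC20 level | Times: Fluo-8 loading 80 min at 37 °C plus 30 min room temperature | Signal: Intracellular calcium via Fluo-8 fluorescence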
Hits are given with their value; . = inactive. An excerpt weighted towards active compounds, which were near 1.8% of everything screened.

SMILES	CHRM4 agonist	CHRM5 antagonist	CHRM4 antagonist	M4 PAM	M5 ag	CHRM5 PAM
COc1ccc(CCNC(=O)CCNC(=O)c2ccco2)cc1OC	.	.	.	.	.	.
CCOC(=O)c1ccc(NC(=O)CCNS(=O)(=O)c2cc(Br)cnc2N)cc1	.	.	.	.	.	.
COc1ccc(S(=O)(=O)N2CCC(O)(c3ccc(Cl)cc3)CC2)cc1	.	.	.	.	.	.
COc1cccc(-c2ccc(=O)n(CC(=O)Nc3ccc(C(=O)N4CCCC4)cc3)n2)c1	.	.	.	.	.	19.3
CCN(CC)c1ncnc2c1ncn2[C@H]1CN(Cc2ccccc2)C[C@@H](COC(C)=O)O1	.	.	.	.	.	.
CN(C)CCCN1c2ccccc2Sc2ccc(Cl)cc21	.	98	73	.	.	.
COC(=O)C1(c2ccccc2)NC(c2cccs2)C2C(=O)N(C)C(=O)C21 (centres undefined)	.	.	.	.	.	.
CN(CCOc1ccccc1)C(=O)C1CCC(=O)N(CCN2CCOCC2)C1 (centres undefined)	.	.	.	.	.	.
CCOC(=O)N(Cc1ccccc1)Cc1ccc(C(=O)N[C@@H](Cc2ccccc2)C(=O)O)cc1	.	.	.	.	.	.
Cc1cccc(NC(=O)CCSc2ccccc2)c1C	.	.	.	.	.	.
O=C(CSCc1ccc(F)cc1)N1CCN(c2ccccc2)CC1	.	.	.	30.5	.	.
N#Cc1ccccc1CCN1C(=O)c2ccccc2C1=O	.	.	.	.	.	.
CCCC(C(=O)Nc1ccc(S(=O)(=O)N2CCOCC2)cc1)c1ccccc1 (centres undefined)	.	.	.	.	23.3	.
O=C(CCn1cccn1)N1CCCC(N2CCN(c3cccc(Cl)c3)CC2)C1 (centres undefined)	.	.	.	.	.	.
O=C(NC1CC1)C1CCN(C2CCN(C(=O)/C=C/c3cccc(F)c3F)CC2)CC1	.	.	.	.	.	.
COc1ccc(NC(=O)CN(C)C(=O)c2cc(-c3ccncc3)nc3ccccc23)cc1	.	.	.	.	.	.
COC(=O)c1[nH]c2ccc(C)cc2c1NC(=O)CCN1CCN(Cc2ccc3c(c2)OCO3)CC1	.	33	.	.	.	.
CCC(O)CNC(=O)NC(=C(Cl)Cl)c1ccc(C)c(F)c1 (centres undefined)	.	.	.	.	.	22
CC(C)Oc1ccc(C(=O)OCC(=O)N2CCCc3ccccc32)cc1	.	.	.	.	.	.
NC(Cc1ccc(Cl)cc1)c1csc(NC(=O)Nc2ccccc2)n1 (centres undefined)	.	.	26.8	.	.	.
C[N+]1(CCCOC(=O)C2(c3ccccc3)CCCC2)CCOCC1	.	87.3	78.3	.	.	.
COc1ccccc1OCc1ccc(C(=O)N2CCOCC2)o1	.	.	.	.	.	.
CCCCNC(=O)COCc1cc(-c2ccc3c(c2)OCO3)on1	.	.	.	15.2	.	.
O=C(c1ccc(-c2ccc(Cl)cc2Cl)o1)N1CCOCC1	.	.	.	.	.	.
Cc1ccccc1C(=O)NC1CCN(CC(=O)Nc2c(C)cccc2C)CC1	.	.	.	29.1	.	31.6
SMILES	CHRM4 agonist	CHRM5 antagonist	CHRM4 antagonist	M4 PAM	M5 ag	CHRM5 PAM
COc1ccc2c(c1)-c1nc(NC(=O)c3ccco3)sc1CC2	.	.	.	.	.	.
CC1=NN(c2ccccc2)C(=O)/C1=C\C=C1\N(C)c2ccccc2C1(C)C	.	.	.	.	.	.
NC(=O)c1ccc(N2CCN(S(=O)(=O)c3ccccc3)CC2)c([N+](=O)[O-])c1	.	29.4	.	.	.	.
Cn1c(C2CCCCC2)nc2cc(N)ccc21	.	.	.	.	.	.
COc1ccccc1N(CC(=O)N/N=C(\C)c1ccc(F)cc1)S(=O)(=O)c1ccccc1	.	.	.	.	.	.
CCOC(=O)c1c(-c2ccc(C)o2)csc1NC(=O)CSc1nnnn1-c1ccccc1	.	.	29.7	.	.	.
CCN(CC)CCN(C(=O)c1ccc2c(c1)OCCO2)c1nc2cc(C)cc(C)c2s1	.	.	.	17.7	.	.
CC(=O)c1c(C)[nH]c(C(=O)CN2C(=O)NC(C)(c3ccc(C)cc3)C2=O)c1C (centres undefined)	36	.	.	.	46	.
O=C1CSC(c2ccccc2F)N1c1ccccc1 (centres undefined)	37	.	.	.	.	.
CC(=O)Nc1ccc(-n2c(=O)c3ccccc3c3ccccc3c2=O)cc1	.	.	.	.	.	.
Cc1occc1C(=O)Nc1c(F)c(F)c(F)c(F)c1F	.	.	.	.	.	18.2
CCOC(=O)[C@]12CCCC=C1N(Cc1ccco1)C(=O)[C@H](CC(=O)N1CCN(C(=O)c3ccco3)CC1)C2	.	.	.	23.7	.	.
Cc1ccc(-n2nc3ccc(N)cc3n2)cc1Cl	.	.	.	.	.	.
O=C(Nc1cccc(NC(=O)c2ccc(-c3cccc(Br)c3)o2)c1)c1ccco1	.	.	33.5	.	.	.
CCOC(=O)Nc1ccc2c(c1)N(C(=O)C(C)N1CCCC1)c1ccccc1CC2 (centres undefined)	.	.	60.0	.	.	.
COc1ccc(/C=N/NC(=O)c2ccc3ccccc3c2)cc1OS(=O)(=O)c1ccc(NC(C)=O)cc1	.	.	28	.	.	.
CC(=O)OCC(=O)[C@@]1(OC(C)=O)[C@@H](C)C[C@H]2[C@@H]3C[C@H](F)C4=CC(=O)C=C[C@]4(C)[C@@]3(F)[C@@H](O)C[C@@]21C	.	.	41	.	.	.
CCN(Cc1ccccc1)C(=O)Cn1c(=O)n(CC(=O)N2CCCCC2)c(=O)c2sccc21	.	.	.	.	.	.
N#Cc1nc(-c2cccs2)oc1N1CCN(Cc2ccccc2)CC1	.	.	84.6	.	.	.
COC(=O)c1cn(NC(=O)c2cc(OC)cc(OC)c2)c(=O)c2ccccc12	.	.	.	.	.	.
CCn1c(=O)c(C(=O)NNC(=O)c2ccccc2Cl)c(O)c2ccccc21	54	.	.	.	.	.
O=C(NCc1ccccc1Cl)c1ccncc1	.	.	.	.	.	.
CCOC(=O)c1ccc(NC(=O)CN2CCN(C(=O)C3CCCO3)CC2)cc1 (centres undefined)	.	.	.	.	.	.
Cn1c(=O)c2c(nc(N/N=C/c3ccncc3)n2Cc2ccccc2)n(C)c1=O	.	.	.	.	.	21.0
Cc1ccc(-n2nc3ccc(N)cc3n2)cc1C	.	.	.	15.6	.	20.5
SMILES	CHRM4 agonist	CHRM5 antagonist	CHRM4 antagonist	M4 PAM	M5 ag	CHRM5 PAM
CCOc1ccc(/C=C/C(=O)c2c(O)c3ccccc3oc2=O)cc1	.	.	.	.	.	.
O=C1c2cccc3c([N+](=O)[O-])ccc(c23)C(=O)N1c1nccs1	.	.	36	.	.	.
O=C(Nc1cccc(NC(=O)c2ccc(-c3ccc(Br)cc3)o2)c1)c1ccccc1	.	.	.	.	.	.
OCCN1CCN(CCCN2c3ccccc3Sc3ccc(Cl)cc32)CC1	.	34	98	.	.	.
CCCS(=O)(=O)NC(=O)C1(C)CCCN(C(=O)c2ccc3ccccc3c2)C1 (centres undefined)	.	.	.	17	.	.
CC(=O)c1sc(NC(=O)CCS(=O)(=O)c2ccccc2)nc1C	.	.	.	17.2	.	.
